In paper PMC4955683 (Nature chemical biology, 2016):

Experiments:
[1] = system: SIRT6 (self ADP-ribosylation); assay: In vitro mono-ADP-ribosylation assay; type: biochemical, human; conditions: 2.5 µM SIRT6, 50 µM 6-alkyne-NAD, 30°C, 30 min
In short: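 Reactions contained SIRT6 WT or mutants in 25 mM Tris-HCl pH 8.0, 50 mM NaCl, 1 mM DTT, with NAD+ replacing 6-alkyne-NAD as negative control. Click chemistry with BODIPY-N3, TBTA, CuSO4 and TCEP ran 30 min at room temperature. Samples were boiled in SDS buffer, separated on 12% SDS-PAGE and destained 2 h, and ADP-ribosylation was read as in-gel BODIPY fluorescence.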

RPL17 and RPS7 = RPL17 and RPS7 in exosomes from MEFs; type: cell-based, mouse; conditions: exosomes from Sirt6 KO MEFs expressing SIRT6
In short: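 MEFs at 90% confluence were washed with PBS and serum-free DMEM, then conditioned in serum-free medium for 12 h. Medium was cleared at 500 g (5 min) and 3,000 g (20 min), then passed through a 0.2 µm filter. Filtrate was ultracentrifuged at 100,000 g for 2 h, and pellets were washed, re-pelleted and lysed in NP-40 buffer. Blots used RPL17/RPS7 antibodies (1:1000, 4 °C 12 h) with ECL detection.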

[2] = HPLC analysis of SIRT6 binding to NAD+; conditions: 10 µM SIRT6 incubated with 10 µM NAD+, 10 kDa cutoff membrane
In short: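 SIRT6 (10 µM; WT, G60A or H133Y) was incubated with 10 µM NAD+ in 25 mM Tris-HCl pH 8.0, 50 mM NaCl for 30 min at room temperature. The mix was diluted to 500 µL and spun through a 10 kDa membrane (15,000 g, 20 min). The filtrate (unbound NAD+) was lyophilized, redissolved in water and quantified by HPLC.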

TNFα = assay: ELISA analysis of TNFα secretion in MEFs; type: cell-based, Human; conditions: SIRT6 stably expressed in Sirt6 KO MEFs
[3] = NAD+ binding by intrinsic tryptophan fluorescence; conditions: read-out: Kd for NAD^+ in the presence of H3K9 acetyl peptide, 1 mM H3K9 acetyl peptide
In short: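 SIRT6 (3 µM) in 25 mM Tris-HCl pH 7.4, 150 mM NaCl, 10% glycerol was premixed with 1 mM tryptophan-free Ac-H3K9 and titrated with NAD+. Excitation was 295 nm with emission scanned 320–390 nm, using peak maxima. Fraction bound was (F−F0)/(Fsat−F0), and Kd came from a one-site quadratic binding fit with [E] = 3 µM.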

Sirt6 KO MEFs [4] = assay: Secreted and intracellular protein levels in MEFs; type: cell-based, mouse; conditions: SIRT6 overexpressed in Sirt6 KO cells
In short: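 MEFs at 90% confluence were washed with PBS and serum-free DMEM, then kept in serum-free DMEM for 12 h. Medium was cleared at 500 g (5 min) and 3,000 g (10 min) and concentrated on 10 kDa filters. Western blots were probed for VCP, RPL17, RPS7, COL5A1, COL6A1 and CXCL1 (1:1000, 4 °C 12 h), followed by secondary antibody (1:3000, 1 h RT) and ECL detection.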

H3K9 myristoyl peptide [5] = assay: Defatty-acylation assay, SIRT6 purified from HEK 293T cells; type: biochemical; conditions: 0.2 µM SIRT6 from HEK293T cells, 5 µM Myr-H3K9, 1 mM NAD+, 37°C, 60 min
In short: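 SIRT6 WT or mutants were affinity-purified from HEK 293T lysates on anti-Flag gel, eluted with 3X FLAG peptide and buffer-exchanged on a 10 kDa membrane. Reaction buffer was 25 mM Tris-HCl pH 8.0, 50 mM NaCl, 1 mM DTT. Reactions were quenched with cold acetonitrile and centrifuged, and supernatants were analysed by C18 reverse-phase HPLC (water/acetonitrile, 0.1% TFA) for H3K9 peptide formation.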

[6] = system: H3K9 palmitoyl, TNFα myristoyl and H3K9 octanoyl peptides; assay: Defatty-acylation assay on other fatty-acyl peptides; type: biochemical
[7] = system: acetyl-H3K9 and acetyl-H3K56; type: cell-based, Human; conditions: flag-tagged SIRT6 overexpressed in SIRT6 KO 293T cells
In short: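 Sirt6 KO HEK 293T cells in DMEM/10% heat-inactivated FBS were transiently transfected with SIRT6 WT, mutants or empty pCMV4a. Blots were probed with Ac-H3K9, Ac-H3K56 and histone H3 antibodies (1:5000; acetyl antibodies 4 °C 12 h), then secondary antibody (1:3000, 1 h RT). Detection was by ECL chemiluminescence; band intensities were quantified as mean ± s.d. of three replicates.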

[8] = Thermal shift assay and tryptophan fluorescence emission spectra; type: physicochemical
H3K9 acetyl peptide = assay: Deacetylation assay, SIRT6 WT and mutants purified from E. coli; type: biochemical; conditions: 2 µM SIRT6, 25 µM H3K9 acetyl peptide, 1 mM NAD+, 300 µM palmitic acid, 37°C, 2 hours
In short: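 Full-length human SIRT6 (WT or mutant) was expressed from pET28a in E. coli BL21(DE3). Reactions (40 µL) contained 25 mM Tris-HCl pH 8.0, 50 mM NaCl and 1 mM DTT plus the listed components. They were quenched with an equal volume of cold acetonitrile and centrifuged. Supernatants were run on C18 HPLC using a water/acetonitrile 0.1% TFA gradient to quantify deacetylated H3K9 peptide.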

Sirt6 KO MEFs [9] = assay: Cell viability after glucose starvation; type: cell-based, mouse; conditions: SIRT6 expressed in Sirt6 KO MEFs, glucose free medium 72 h
In short: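 Stable SIRT6-expressing Sirt6 KO MEFs were selected with […] puromycin 48 h post-infection, with empty pCDH vector as control, and grown in DMEM/10% heat-inactivated FBS. Cells were seeded at 3,000/well and switched after 48 h to glucose-free DMEM/10% FBS for 72 h. They were then fixed in cold methanol, stained with 0.2% crystal violet, solubilized in 0.5% SDS/50% ethanol, and read at 550 nm.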

H3K9 myristoyl peptide [10] = assay: Demyristoylation steady-state kinetics; type: biochemical
[11] = system: IAP2, GLS, RPL3 and MnSOD; assay: mRNA levels of SIRT6-regulated genes in Sirt6 KO MEFs; type: cell-based, mouse; conditions: SIRT6 overexpressed in Sirt6 KO MEFs

Substance | ADP-ribosyltransferase (ART) activity [1] | RPL17 and RPS7 in exosomes (RPL17 and RPS7) | NAD^+ bound to SIRT6 [2] | TNFα secretion (TNFα) | Kd [3] | secreted levels of Group 1 proteins (RPL17, RPS7, VCP) (Sirt6 KO MEFs [4]) | secreted levels of Group 2 proteins (COL6A1, COL5A1, CXCL1) (Sirt6 KO MEFs [4]) | defatty-acylase activity, substrate conversion (H3K9 myristoyl peptide [5]) | defatty-acylase activity on other fatty-acyl peptides [6] | H3K9 and H3K56 acetylation levels in cells [7] | stability and fluorescence with H3K9 myristoyl peptide ([8]; 0.1 mM H3K9 myristoyl peptide) | stability and fluorescence with H3K9 acetyl peptide ([8]; 1 mM H3K9 acetyl peptide) | thermal stability ([8]; without peptide, versus SIRT6 WT, 37 to 62 °C for 3 min) | H3K9 acetyl peptide hydrolyzed/converted to H3K9 peptide (H3K9 acetyl peptide) | glucose starvation-caused cell death (Sirt6 KO MEFs [9]) | decrease of kcat of demyristoylation versus SIRT6 WT (H3K9 myristoyl peptide [10]) | increase of Km of demyristoylation versus SIRT6 WT (H3K9 myristoyl peptide [10]) | transcriptional suppression of IAP2, GLS, RPL3 and MnSOD [11]
SIRT6 R65A | weak self ADP-ribosylation activities |  |  |  |  |  |  |  |  |  |  |  |  |  |  |  |  | 
SIRT6 H133Y |  | can be detected | 59 ± 3% | no effect on TNFα secretion |  |  |  |  |  |  |  |  |  |  |  |  |  | 
SIRT6 G60A | no observable ART activity | not in exosomes | 2.0 ± 0.7% | promoted TNFα secretion | 634 ± 91 µM | decreased the secreted levels to that in Sirt6 WT cells | restored the secreted levels to that in Sirt6 WT cells | 25.6% | robust defatty-acylase activities | no detectable deacetylase activity in cells | became similar to those of SIRT6 WT | not affected | decreased thermal stability | approximately 1.8% | neither SIRT6 G60A nor H133Y did | 1.9 fold | 1.8 fold | could not
